Measurements from ChEMBL document CHEMBL4052611, “Opportunistic Sampling of Roadkill as an Entry Point to Accessing Natural Products Assembled by Bacteria Associated with Non-anthropoidal Mammalian Microbiomes” (J Nat Prod, 2017).

What was measured:
Candida albicans [1] = experiment: Antibiofilm activity against Candida albicans SC5314 after 48 hrs by XTT assay; format: functional; settings: SC5314, 48 h
Outline: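 SC5314 grown overnight in BHI at 37 °C, then washed in PBS and resuspended in RPMI-1640 buffered to pH 7.0 with 0.17 M MOPS. Cells at 2.5×10^3 cells mL^-1 were incubated 48 h at 37 °C with compounds (2 mM DMSO stocks; DMSO ≤2% v/v final). Wells were washed twice with PBS and refilled with fresh medium. Biofilm was read by XTT (0.1 mg mL^-1, 1 h, 37 °C) at A492. Triplicate, three separate occasions.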

Candida albicans [2] = experiment: Induction of cell killing in Candida albicans SC5314 up to 100 uM after 48 hrs by XTT assay
Outline: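 Growth assay based on CLSI M27-A3, modified. SC5314 was precultured overnight in BHI at 37 °C, washed in PBS (pH 7.4) and resuspended at 2.5×10^3 cells mL^-1 in RPMI-1640/MOPS (pH 7.0). Compounds came from 2 mM DMSO stocks (DMSO ≤2% v/v final). After 48 h at 37 °C, viability was read by XTT (0.1 mg mL^-1, 1 h) at A492. MIC = lowest concentration giving ≥85% loss of metabolic activity. Triplicate, three occasions.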

| SMILES | IC50 (Candida albicans [1]) [µM] | Activity (Candida albicans [2]) |
| --- | --- | --- |
| CCCCCCC[C@@H]1CC(=O)N[C@H](CC(C)C)C(=O)N[C@@H](CO)C(=O)N[C@@H]([C@@H](C)O)C(=O)N[C@H](Cc2ccccc2)C(=O)N[C@@H]([C@@H](C)CC)C(=O)O1 | 7.7 | Non-Toxic |
| CCCCCCC[C@@H]1CC(=O)N[C@H](CC(C)C)C(=O)N[C@@H](CO)C(=O)N[C@@H]([C@@H](C)O)C(=O)N[C@H](Cc2ccc(O)cc2)C(=O)N[C@@H]([C@@H](C)CC)C(=O)O1 | 29.2 | Non-Toxic |
| CCCCC[C@@H]1CC(=O)N[C@H](CC(C)C)C(=O)N[C@@H](CO)C(=O)N[C@@H]([C@@H](C)O)C(=O)N[C@H](Cc2ccccc2)C(=O)N[C@@H]([C@@H](C)CC)C(=O)O1 | 13.4 | Non-Toxic |
| CCCCCCC[C@@H]1CC(=O)N[C@H](CC(C)C)C(=O)N[C@@H](CO)C(=O)N[C@@H]([C@@H](C)O)C(=O)N[C@H](Cc2ccccc2)C(=O)N[C@@H](C(C)C)C(=O)O1 | 59.8 | Non-Toxic |
